# TDP2 inh: blocks human TDP2 phosphodiesterase activity. O95551. recombinant TDP2, T5PNP hydrolysis, p-nitrophenol absorbance 415 nm. inhibition, % at 12.8 µM. AID 720702. hit rate 0.34% among 370,000;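 active means inhibition above the mean of all tested compounds plus 3 SD, set per campaign, cut at about 25% in these data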
#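 System – recombinant human TDP2 · Amount – 120 nM TDP2 per well · Buffer or medium – Mg2+-containing Tris-HCl buffer, pH 7.5 · Reagent – T5PNP substrate, 5 mM · Dosing – 12.8 µM single point, 1% DMSO · Incubation – 2 h at 37 °C · Measured by – epi absorbance · Read-out basis – percent inhibition · Benchmarks – high control without enzyme, low control DMSO plus TDP2 · Repeats – singlicate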
# E coli Lon inh: E. coli protease La inhibition; inhibition, % at 7.94 µM; hit rate 0.42% among 360,000; purified E. coli Lon protease, fluorescence polarization; P0A9M0; in the data active means inhibition above about 13%, passing the limit was not always enough
# GSTO1 counter: counter-screen for RBBP9 inhibitors: inhibitors of human GSTO1; P78417; recombinant GSTO1, activity-based probe fluorescence polarization; inhibition, % at 5.96 µM; hit rate 1.1% among 300,000; AID 1974;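 active means inhibition above the campaign mean inhibition plus 3 SD, cut at about 35% in these data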
# PRMT1 FP inh: PRMT1 (human) inhibition, primary screen; Q99873; inhibition, % at 2.79 µM; recombinant PRMT1, activity-based probe fluorescence polarization; hit rate 1.3% among 370,000;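 active means inhibition above about 21% made by adding two undisclosed values, limit read from the data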
# PAD4 FP inh: blocks human protein arginine deiminase 4; recombinant PAD4, RCA probe fluorescence polarization; inhibition, % at 6.36 µM; hit rate 0.41% among 330,000; AID 485272;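 active means percent inhibition above a cutoff equal to the mean of all tested compounds plus 3 SD, cut at about 15% in these data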
# Target sequence (Q9UM07 whole entry, looked up): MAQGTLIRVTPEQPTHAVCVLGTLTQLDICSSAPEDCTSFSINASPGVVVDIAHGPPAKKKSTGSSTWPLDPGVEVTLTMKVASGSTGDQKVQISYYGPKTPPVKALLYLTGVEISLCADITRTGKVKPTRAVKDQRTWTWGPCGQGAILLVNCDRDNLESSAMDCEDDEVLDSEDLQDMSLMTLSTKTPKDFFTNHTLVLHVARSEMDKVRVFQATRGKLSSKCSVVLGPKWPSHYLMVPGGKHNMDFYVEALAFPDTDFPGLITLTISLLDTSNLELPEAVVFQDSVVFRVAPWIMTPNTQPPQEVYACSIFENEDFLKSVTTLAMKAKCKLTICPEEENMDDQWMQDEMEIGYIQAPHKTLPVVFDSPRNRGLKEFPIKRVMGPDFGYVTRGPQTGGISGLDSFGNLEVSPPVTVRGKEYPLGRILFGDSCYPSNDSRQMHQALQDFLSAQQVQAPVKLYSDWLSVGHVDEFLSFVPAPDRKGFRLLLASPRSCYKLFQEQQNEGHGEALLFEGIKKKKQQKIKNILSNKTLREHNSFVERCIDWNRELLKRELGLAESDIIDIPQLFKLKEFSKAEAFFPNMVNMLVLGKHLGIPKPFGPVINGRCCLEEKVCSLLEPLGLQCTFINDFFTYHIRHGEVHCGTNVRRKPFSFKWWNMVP
# PRMT1 confirm: confirmation of human PRMT1 inhibitors. shares compounds with PRMT1 FP inh. recombinant His-PRMT1, activity-based probe fluorescence polarization. inhibition, % at 2.79 µM. hit rate 42% among 3,300;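 active means mean inhibition across replicates above the hit cutoff derived for the earlier primary screen, cut at about 22% in these data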
# Hits are given with their value; – = inactive; · = not tested or not shown. Shown are actives, neighbours in structure and some others; about 2.5% of the full set was active somewhere.
SMILES,TDP2 inh,E coli Lon inh,GSTO1 counter,PRMT1 FP inh,PAD4 FP inh,PRMT1 confirm
COC(CNC(=O)[C@H](Cc1ccccc1)NCC(=O)NC1CCCCC1)OC,–,·,·,–,·,·
Cn1c(N)c(C(=O)NCc2ccccc2)sc1=S,–,–,–,26,–,–
C=CCOC(=O)/C=C/C(=O)NC(N)=O,–,–,–,76,–,69
O=C(CSc1nc2ccc(Cl)cc2[nH]1)NCc1ccco1,–,–,–,–,–,·
CCOc1cc(C2C3=C(CC(C)(C)CC3=O)N(CCOC)C3=C2C(=O)CC(C)(C)C3)ccc1O,–,–,–,–,–,·
Oc1cccc(/C=N/Nc2cc(N3CCOCC3)nc(N3CCOCC3)n2)c1,–,–,–,–,–,·
COC(=O)[C@]12C[C@H](CC(=O)NCC34CC5CC(CC(C5)C3)C4)C(=O)N(Cc3ccco3)C1=C[C@H](C1CCCC1)O[C@@H]2C,–,·,·,–,·,·
Cc1ccc(/C=C/C(=O)NCC2COc3ccccc3O2)o1 (centres undefined),–,–,–,34.4,–,30.2
CC(=O)Nc1ccc(NC(=O)CSc2nnc(-c3ccco3)o2)cc1,–,–,–,–,–,·
CC(C)c1ccc(NC(=O)C2C3C=CC4(O3)C2C(=O)N(CCN2CCOCC2)C4C(=O)NC2CCCCC2)cc1 (centres undefined),–,–,–,–,–,·
O=C1CC(NC23CC4CC(CC(C4)C2)C3)C(=O)N1c1ccc2c(c1)OCO2 (centres undefined),–,–,–,65.0,–,–
COc1ccc2ccccc2c1/C=N/NC(=O)c1cccc([N+](=O)[O-])c1,–,–,–,–,–,·
CCCC[C@@H]1C(=O)N2N=Cc3cscc3[C@H]2N2N=Cc3cscc3[C@@H]12,–,·,·,–,·,·
COc1cc(C=Nn2c(-c3ccc(F)cc3)n[nH]c2=S)ccc1OCc1ccccc1,–,·,·,–,·,·
CC1CCN(CCCNC(=O)c2ccc(CS(=O)(=O)Cc3ccccc3F)o2)CC1,–,–,·,–,·,·
O=C(/C=C/c1ccco1)NCc1ccc(F)cc1,–,–,–,38.2,–,–
CCN(CC)c1ccc2cc(-c3nc(-c4ccc(OC)cc4)cs3)c(=O)oc2c1,–,·,–,44.9,–,77.7
O=C(NN1C(=O)/C(=C/c2cccs2)SC1=S)c1cccnc1,–,–,–,27,–,–
Oc1ccccc1OCc1nc2ccccc2s1,–,–,–,28,–,–
O=C1S/C(=C\C=C\c2ccco2)C(=O)N1c1ccccc1,–,–,–,39.8,–,–
NC(=O)/C=C\C(=O)Nc1cccc(C(F)(F)F)c1,–,–,–,50.7,–,25.0
COc1ccc(S[C@]2(C(=O)N3CCN(c4ncccn4)CC3)CC(=O)N(P(=O)(OC)OC)[C@@H]2c2ccc(OC)cc2)cc1,–,·,·,–,·,·
CCc1ccc2[nH]c(=O)c(CN(CCN(C)C)C(=S)NCc3ccco3)cc2c1,–,–,–,33,–,–
O=C1NCCN1c1ncc([N+](=O)[O-])s1,–,–,–,–,–,·
CCOC(=O)C1=C(C)Nc2ccc(C)cc2S1,–,–,–,42,–,–
SMILES,TDP2 inh,E coli Lon inh,GSTO1 counter,PRMT1 FP inh,PAD4 FP inh,PRMT1 confirm
Cc1ccc(-c2nn(-c3cccc(F)c3)cc2CN(Cc2nccn2C)C(C)C)o1,–,–,–,41,–,–
O=C1C(O)=CC(=C(c2ccccc2)c2ccccc2)c2ccccc21,26,–,·,42,·,–
O=C(CC1SC(=O)N(c2ccccc2)C1=O)Nc1ccc(Br)cc1 (centres undefined),–,–,–,32,–,102
COC1=CC(=O)C(C2CC(=O)c3c(O)cc(O)cc3O2)=CC1=O (centres undefined),–,–,·,48.0,·,89.0
CC(C)CCNC(=O)c1onc(CSc2nc3ccccc3[nH]2)c1C(=O)NCCC(C)C,–,–,–,–,–,·
Cn1cc(Br)c(NC(=O)/C=C/C(=O)O)n1,–,–,–,36,–,–
CCCC(=O)OCCNc1cc(SCc2ccco2)c2nonc2c1[N+](=O)[O-],–,–,–,–,–,·
O=C(Nc1nc2ncccn2c1-c1ccc(F)cc1)c1ccc(F)cc1,–,·,·,–,·,·
CCN(CC)c1ccc(-n2c(O)c(C=C3N=c4ccccc4=N3)sc2=S)cc1,–,–,–,–,–,·
CCOC(=O)c1sc(NC(=O)C2=COCCO2)c(C#N)c1C,–,–,–,–,–,·
C=C[C@]1(C)C=C2C(=O)[C@@]3(O)OC(=O)[C@@]4(CCCC(C)(C)[C@H]34)[C@@]2(O)CC1,–,–,·,61.5,·,–
CCOc1ccc(CNC(=O)c2ccc3c(c2)N(CC)CCS3)cc1,–,–,–,25.3,–,–
Cc1ccc(NS(=O)(=O)c2cc(NC(=O)c3ccc4c(c3)NC(=O)CS4)ccc2C)c(C)c1,–,–,–,34.2,–,23.0
CCOc1cc(OCC)cc(C(=O)N2CCC[C@@H]2C(=O)N2CCC[C@@H]2C(=O)NCc2cccc(OC)c2)c1,–,·,·,–,·,·
Cn1nnnc1SC1CC(=O)N(c2ccccc2)C1=O (centres undefined),–,–,–,56,–,75
CC1=CC(=O)C(C(C)C)=C/C1=N/OS(=O)(=O)c1ccccc1,–,–,–,–,–,·
CCCCNS(=O)(=O)/C=C/c1ccc(F)cc1CNC(=O)OC(C)(C)C,–,·,·,–,·,·
Cc1cccc(C2NC(=O)c3c(sc(C)c3C)N2)c1O (centres undefined),–,–,–,53,–,–
COc1cc(/C=C2/C(=O)NN(c3cccc(C)c3)C2=O)cc([N+](=O)[O-])c1O,–,–,–,32,–,–
CCOC(=O)C1=C(N)Oc2c(c(=O)[nH]c3ccccc23)C1c1ccccc1 (centres undefined),–,–,–,58,–,–
COc1cc(N)c(Cl)cc1C(=O)OCC(=O)NCC1CCCO1 (centres undefined),–,–,·,–,–,·
Nc1ccc(C(=O)Nc2ccc3c(O)cc(S(=O)(=O)O)cc3c2)cc1,–,–,·,–,·,·
NS(=O)(=O)c1ccccc1,–,–,–,–,–,·
Cc1ccccc1-c1cnc(C(O)c2ccc(Cl)c(F)c2)[nH]1 (centres undefined),–,–,·,–,·,·
O=C1CSC(=Nc2ccc(O)cc2)N1c1ccc(O)cc1,–,–,–,–,–,·
Cc1nc(CNS(=O)(=O)c2cccc(F)c2)cs1,–,–,–,–,–,·
CCOC(=O)[C@H]1[C@H]2COc3ccc(C)cc3[C@@H]2N2C(=O)CN(Cc3ccc(Cl)cc3)C(=O)[C@@]12C,–,–,·,–,–,·
COCCn1ccc2c(OCC(=O)Nc3cccc(NC(C)=O)c3)cccc2c1=O,–,–,–,–,–,·
O=C(CSc1ccc(Cl)cc1)N1CCN(c2ccc([N+](=O)[O-])cc2Cl)CC1,–,–,–,28,–,–
